{"source": "ChEMBL document CHEMBL2163230", "about": "“Identification of a glutathione peroxidase inhibitor that reverses resistance to anticancer drugs in human B-cell lymphoma cell lines” (Bioorg Med Chem Lett, 2012)", "key": {"[1]": {"target": "T1, Glutathione peroxidase 1 (Homo sapiens) (UniProt P07203)", "T1 sequence (whole entry)": "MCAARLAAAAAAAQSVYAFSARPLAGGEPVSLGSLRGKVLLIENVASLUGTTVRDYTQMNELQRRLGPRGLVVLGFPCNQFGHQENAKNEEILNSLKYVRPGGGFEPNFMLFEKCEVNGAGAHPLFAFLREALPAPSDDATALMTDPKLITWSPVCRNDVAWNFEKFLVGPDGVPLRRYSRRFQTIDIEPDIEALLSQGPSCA", "conditions": "50 uM"}, "[2]": {"target": "T2, Glutathione reductase, mitochondrial (Homo sapiens) (UniProt P00390)", "T2 sequence (whole entry)": "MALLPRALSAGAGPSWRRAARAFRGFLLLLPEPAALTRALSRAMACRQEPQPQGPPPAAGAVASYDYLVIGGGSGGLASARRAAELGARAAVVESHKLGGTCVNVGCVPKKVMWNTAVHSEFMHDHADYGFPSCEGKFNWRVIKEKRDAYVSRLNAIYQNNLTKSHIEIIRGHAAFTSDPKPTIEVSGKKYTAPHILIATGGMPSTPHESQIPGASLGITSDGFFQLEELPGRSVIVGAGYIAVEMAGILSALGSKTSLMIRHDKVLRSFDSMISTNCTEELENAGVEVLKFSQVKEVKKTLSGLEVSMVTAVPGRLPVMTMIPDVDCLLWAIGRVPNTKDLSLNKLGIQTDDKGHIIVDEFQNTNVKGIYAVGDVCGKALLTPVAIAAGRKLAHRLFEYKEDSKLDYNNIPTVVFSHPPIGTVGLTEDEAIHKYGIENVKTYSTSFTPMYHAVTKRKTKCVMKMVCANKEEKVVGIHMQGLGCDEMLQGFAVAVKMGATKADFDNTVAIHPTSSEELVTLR", "test": "Inhibition of glutathione reductase up to 200 uM", "in_short": "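Specific glutathione reductase assay (earlier method), compound tested at up to 200 µM.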"}, "[3]": {"target": "T1, Glutathione peroxidase 1 (Homo sapiens)", "conditions": "250 uM"}, "[4]": {"target": "T3, Glutathione peroxidase 1 (Homo sapiens, UniProt P07203)", "T3 sequence (P07203 whole entry)": "T1 sequence (whole entry)", "test": "Inhibition of GPx1 using gultathione as substrate by glutathione reductase-coupled assay", "in_short": "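GPx activity read as NADPH consumption at 340 nm. GPx oxidizes GSH to GSSG with H2O2 as co-substrate, and glutathione reductase reduces GSSG back to GSH. Earlier method, adapted to 96-well format. 0.1% Triton X-100 in all incubations to prevent compound precipitation. Docking used bovine erythrocyte GPx1.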"}, "[5]": {"test": "Resistance ratio of IC50 for human bortezomib-resistant DOGUM cells to IC50 for human DOGUM cells", "type": "functional"}, "[6]": {"test": "Cytotoxicity against human DOGUM cells after 72 hrs by MTT assay", "type": "functional, cell-based", "in_short": "(§1)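 Cells from two patients with chemotherapy-resistant non-Hodgkin B-cell lymphoma. Resistant sublines were made by exposure to methotrexate, etoposide, cisplatin or bortezomib in culture over 2–3 months. Microtiter MTT assay, giving the IC50 as mean ± SD of 3 or more independent experiments. Drugs were tested alone and with co-incubation with 25 µM inhibitor.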"}, "[7]": {"test": "Cytotoxicity against human bortezomib-resistant DOGUM cells after 72 hrs by MTT assay", "type": "functional, cell-based", "in_short": "as §1"}, "[8]": {"test": "Cytotoxicity against human GUMBUS cells after 72 hrs by MTT assay", "type": "functional, cell-based", "in_short": "as §1"}, "[9]": {"test": "Resistance ratio of IC50 for human bortezomib-resistant GUMBUS cells to IC50 for human GUMBUS cells", "type": "functional"}, "[10]": {"test": "Cytotoxicity against human bortezomib-resistant GUMBUS cells after 72 hrs by MTT assay", "type": "functional, cell-based", "in_short": "as §1"}, "[11]": {"test": "Resistance ratio of IC50 for human etoposide-resistant DOGUM cells to IC50 for human DOGUM cells", "type": "functional"}, "[12]": {"test": "Cytotoxicity against human etoposide-resistant GUMBUS cells after 72 hrs by MTT assay", "type": "functional, cell-based", "in_short": "as §1"}, "[13]": {"test": "Resistance ratio of IC50 for human etoposide-resistant GUMBUS cells to IC50 for human GUMBUS cells", "type": "functional"}, "[14]": {"test": "Cytotoxicity against human etoposide-resistant DOGUM cells after 72 hrs by MTT assay", "type": "functional, cell-based", "in_short": "as §1"}, "[15]": {"test": "Cytotoxicity against human methotrexate-resistant DOGUM cells after 72 hrs by MTT assay", "type": "functional, cell-based", "in_short": "as §1"}, "[16]": {"test": "Cytotoxicity against human methotrexate-resistant GUMBUS cells after 72 hrs by MTT assay", "type": "functional, cell-based", "in_short": "as §1"}}, "note": "The source made the active and inactive calls. The calls are words filed in the database; no cut-off is given here."}
{"smiles": "Cc1nccn1CC(=O)N/N=C/c1ccc(O)cc1", "values": [{"measurement": "inhibition", "setting": "[1]", "value": 15, "unit": "%"}, {"measurement": "inhibition", "setting": "[2]", "value": "inactive"}, {"measurement": "inhibition", "setting": "[3]", "value": "inactive"}, {"measurement": "IC50", "setting": "[4]", "value": 169000, "unit": "nM"}]}
{"smiles": "CC(C)C[C@H](NC(=O)[C@H](Cc1ccccc1)NC(=O)c1cnccn1)B(O)O", "note": "[BORTEZOMIB]", "values": [{"measurement": "Ratio IC50", "setting": "[5]", "value": 4}, {"measurement": "IC50", "setting": "[6]", "value": 2, "unit": "nM"}, {"measurement": "IC50", "setting": "[7]", "value": 7, "unit": "nM"}, {"measurement": "IC50", "setting": "[8]", "value": 6, "unit": "nM"}, {"measurement": "Ratio IC50", "setting": "[9]", "value": 6}, {"measurement": "IC50", "setting": "[10]", "value": 35, "unit": "nM"}]}
{"smiles": "COc1cc([C@@H]2c3cc4c(cc3[C@@H](O[C@@H]3O[C@@H]5CO[C@@H](C)O[C@H]5[C@H](O)[C@H]3O)[C@H]3COC(=O)[C@H]23)OCO4)cc(OC)c1O", "note": "[ETOPOSIDE]", "values": [{"measurement": "Ratio IC50", "setting": "[11]", "value": 4}, {"measurement": "IC50", "setting": "[6]", "value": 75, "unit": "nM"}, {"measurement": "IC50", "setting": "[12]", "value": 570, "unit": "nM"}, {"measurement": "IC50", "setting": "[8]", "value": 42, "unit": "nM"}, {"measurement": "Ratio IC50", "setting": "[13]", "value": 13}, {"measurement": "IC50", "setting": "[14]", "value": 280, "unit": "nM"}]}
{"smiles": "CN(Cc1cnc2nc(N)nc(N)c2n1)c1ccc(C(=O)N[C@@H](CCC(=O)O)C(=O)O)cc1", "note": "[METHOTREXATE]", "values": [{"measurement": "IC50", "setting": "[15]", "value": 340, "unit": "nM"}, {"measurement": "IC50", "setting": "[6]", "value": 84, "unit": "nM"}, {"measurement": "IC50", "setting": "[8]", "value": 24, "unit": "nM"}, {"measurement": "IC50", "setting": "[16]", "value": 534, "unit": "nM"}]}
